≈ marks a conversion by molar mass, not a printed value. Calls of active or inactive are those of the source. The calls are words filed in the database; no cut-off is given here.
Assays:
Format in all cases: functional
[1] = test system: Mycolicibacterium smegmatis; assay: Antimicrobial activity against Mycobacterium smegmatis str. MC2 155 by broth microdilution method
[2] = test system: Staphylococcus haemolyticus; assay: Antimicrobial activity against methicillin-sensitive Staphylococcus haemolyticus L1729 by broth microdilution method
Streptococcus pyogenes [3] = assay: Antimicrobial activity against Streptococcus pyogenes ATCC BAA 1407 by broth microdilution method
Escherichia coli [4] = assay: Antimicrobial activity against Escherichia coli ATCC 25922 by broth microdilution method
Escherichia coli [5] = assay: Antimicrobial activity against hyperpermeable Escherichia coli G1640 by broth microdilution method
Streptococcus pyogenes [6] = assay: Antimicrobial activity against Streptococcus pyogenes ATCC BAA 1402 by broth microdilution method
[7] = test system: Lactobacillus delbrueckii; assay: Antimicrobial activity against Lactobacillus delbrueckii ATCC 4797 by broth microdilution method
[8] = test system: Stenotrophomonas maltophilia; assay: Antimicrobial activity against Stenotrophomonas maltophilia L3030 by broth microdilution method
Escherichia coli [9] = assay: Antimicrobial activity against delta-tolC containing Escherichia coli L4242 by broth microdilution method
Streptococcus pyogenes [10] = assay: Antimicrobial activity against Streptococcus pyogenes L49 by broth microdilution method
Pseudomonas aeruginosa = assay: Antimicrobial activity against Pseudomonas aeruginosa ATCC 27853 by broth microdilution method
Staphylococcus aureus [11] = assay: Antimicrobial activity against glycopeptide-intermediate resistant Staphylococcus aureus L3797 by broth microdilution method
Outline: (§1)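 CLSI broth microdilution in Müller Hinton broth containing 20 mg/L CaCl2 and 10 mg/L MgCl2. Clinical isolates inoculated at 5 × 10^5 cfu/mL and incubated at 37 °C for 20−24 h. MIC read as the lowest inhibiting concentration.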

Haemophilus influenzae = assay: Antimicrobial activity against Haemophilus influenzae L3296 by broth microdilution method
Staphylococcus aureus [12] = assay: Antimicrobial activity against methicillin-resistant Staphylococcus aureus L1400 by broth microdilution method; outline: as §1
Enterococcus faecium [13] = assay: Antimicrobial activity against VanS expressing Enterococcus faecium L568 by broth microdilution method
Moraxella catarrhalis = assay: Antimicrobial activity against Moraxella catarrhalis L3292 by broth microdilution method
Staphylococcus aureus [14] = assay: Antimicrobial activity against methicillin-sensitive Staphylococcus aureus ATCC 6538P by broth microdilution method
Cutibacterium acnes = assay: Antimicrobial activity against Propionibacterium acnes ATCC 25476 by broth microdilution method
Bacteroides fragilis = assay: Antimicrobial activity against Bacteroides fragilis ATCC 25285 by broth microdilution method
Clostridioides difficile = assay: Antimicrobial activity against Clostridium difficile L4013 by broth microdilution method
Acinetobacter baumannii = assay: Antimicrobial activity against Acinetobacter baumannii ATCC 13637 by broth microdilution method
Enterococcus faecium [15] = assay: Antimicrobial activity against VanA expressing Enterococcus faecium L569 by broth microdilution method
Staphylococcus aureus [16] = assay: Antimicrobial activity against glycopeptide-intermediate resistant Staphylococcus aureus L3798 by broth microdilution method; outline: as §1
[17] = test system: Staphylococcus haemolyticus; assay: Antimicrobial activity against methicillin-resistant Staphylococcus haemolyticus L1730 by broth microdilution method; outline: as §1

Compound	MIC [1]	MIC [2]	MIC (Streptococcus pyogenes [3])	MIC (Escherichia coli [4])	MIC (Escherichia coli [5])	MIC (Streptococcus pyogenes [6])	MIC [7]	MIC [8]	MIC (Escherichia coli [9])	MIC (Pseudomonas aeruginosa)	MIC (Staphylococcus aureus [11])	MIC (Haemophilus influenzae)	MIC (Moraxella catarrhalis)	MIC (Cutibacterium acnes)	MIC (Bacteroides fragilis)	MIC (Clostridioides difficile)	MIC (Acinetobacter baumannii)	MIC (Enterococcus faecium [15])	MIC (Staphylococcus aureus [16])	MIC [17]	also measured
COc1cc2c(=O)c3cc4c(=O)c(OC)cc(=O)c4c(O)c3c(=O)c2c2c1C(=O)OC2	Active	Active	Active	Active	Active	Active	Active	Active	Active	Active	Active	Active	Active	Active	Active	Active	Active	Active	Active	Active	MIC (Streptococcus pyogenes [10]): Active; MIC (Staphylococcus aureus [12]): Active; MIC (Enterococcus faecium [13]): Active; MIC (Staphylococcus aureus [14]): Active
CN[C@H](CC(C)C)C(=O)N[C@H]1C(=O)N[C@@H](CC(N)=O)C(=O)N[C@H]2C(=O)N[C@H]3C(=O)N[C@H](C(=O)N[C@H](C(=O)O)c4cc(O)cc(O)c4-c4cc3ccc4O)[C@H](O)c3ccc(c(Cl)c3)Oc3cc2cc(c3O[C@@H]2O[C@H](CO)[C@@H](O)[C@H](O)[C@H]2O[C@H]2C[C@](C)(N)[C@H](O)[C@H](C)O2)Oc2ccc(cc2Cl)[C@H]1O [VANCOMYCIN]	> 128 µg/mL	2 µg/mL (≈ 1.38 µM)	–	> 128 µg/mL	> 128 µg/mL	–	> 128 µg/mL	128 µg/mL (≈ 88.3 µM)	> 128 µg/mL	2 µg/mL (≈ 1.38 µM)	8 µg/mL (≈ 5.52 µM)	> 128 µg/mL	32 µg/mL (≈ 22.1 µM)	0.25 µg/mL (≈ 0.173 µM)	16 µg/mL (≈ 11 µM)	0.5 µg/mL (≈ 0.345 µM)	128 µg/mL (≈ 88.3 µM)	> 128 µg/mL	8 µg/mL (≈ 5.52 µM)	128 µg/mL (≈ 88.3 µM)	–
O=C1OCc2c1c(O)cc1c(=O)c3cc4c(=O)c(O)cc(=O)c4c(O)c3c(=O)c21	> 16 µg/mL	> 16 µg/mL	8 µg/mL (≈ 20.4 µM)	> 16 µg/mL	> 16 µg/mL	8 µg/mL (≈ 20.4 µM)	> 16 µg/mL	> 16 µg/mL	> 16 µg/mL	> 16 µg/mL	> 16 µg/mL	> 16 µg/mL	> 16 µg/mL	> 16 µg/mL	> 16 µg/mL	> 64 µg/mL	> 16 µg/mL	> 16 µg/mL	> 16 µg/mL	> 16 µg/mL	MIC (Streptococcus pyogenes [10]): 16 µg/mL (≈ 40.8 µM); MIC (Staphylococcus aureus [12]): > 16 µg/mL; MIC (Enterococcus faecium [13]): > 16 µg/mL; MIC (Staphylococcus aureus [14]): > 16 µg/mL
CNc1cc(=O)c2c(O)c3c(=O)c4c5c(c(OC)cc4c(=O)c3cc2c1=O)C(=O)OC5	Active	Active	Active	Active	Active	Active	Active	Active	Active	Active	Active	Active	Active	Active	Active	Active	Active	Active	Active	Active	MIC (Streptococcus pyogenes [10]): Active; MIC (Staphylococcus aureus [12]): Active; MIC (Enterococcus faecium [13]): Active; MIC (Staphylococcus aureus [14]): Active
GENTAMICIN	16 µg/mL	–	–	0.25 µg/mL	0.25 µg/mL	–	–	64 µg/mL	0.25 µg/mL	–	–	128 µg/mL	0.25 µg/mL	–	–	–	0.125 µg/mL	–	–	–	–

Reference: ChEMBL document CHEMBL4229322, “Antibacterial Paramagnetic Quinones from Actinoallomurus” (2017)
